Rows were chosen to be rich in hits. Some 2.6% of all compounds tested hit in one or more screens of this group.
E-sel inducer – E-selectin induction on HUVECs; P16581; HUVEC E-selectin immunofluorescence imaging; normalized: neutral wells 0, TNF-alpha wells 100; activation, % at 7.58 µM; 0.37% of 260,000 active; AID 686992;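 active means mean E-selectin-positive cell signal at least 10% of the positive control, reached in at least 60% of replicates, without over 20% cell loss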
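Material: HUVEC primary endothelial cells; Amount: 3,000 cells per well; Dosing: single concentration; Medium: EGM-2 growth medium on 0.1% gelatin-coated wells; Read-out basis: percent E-selectin-positive cells; Signal: immunofluorescence imaging; Control set: TNF-alpha, DMSO.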
RAD52 anneal inh – blocks human RAD52 DNA annealing; recombinant RAD52 DNA annealing, FRET fluorescence; AID 651710; inhibition, % at 18.7 µM; 0.46% of 360,000 active;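 active means every replicate showing at least 50% inhibition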
RAD54 inh – RAD54 (human) branch migration inhibition. Q92698. AID 602329. inhibition, % at 10.4 µM. RAD54 Holliday junction branch migration, FAM/BHQ fluorescence. 0.14% of 360,000 active;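 active means mean normalized replicate activity at least 40 and at least half of replicates scoring 40 or more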;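 further: 0% = median of neutral control wells and 100% = median of positive control wells; inhibitors cause a drop in the FAM fluorescence signal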
Target sequence (Q92698 whole entry, looked up): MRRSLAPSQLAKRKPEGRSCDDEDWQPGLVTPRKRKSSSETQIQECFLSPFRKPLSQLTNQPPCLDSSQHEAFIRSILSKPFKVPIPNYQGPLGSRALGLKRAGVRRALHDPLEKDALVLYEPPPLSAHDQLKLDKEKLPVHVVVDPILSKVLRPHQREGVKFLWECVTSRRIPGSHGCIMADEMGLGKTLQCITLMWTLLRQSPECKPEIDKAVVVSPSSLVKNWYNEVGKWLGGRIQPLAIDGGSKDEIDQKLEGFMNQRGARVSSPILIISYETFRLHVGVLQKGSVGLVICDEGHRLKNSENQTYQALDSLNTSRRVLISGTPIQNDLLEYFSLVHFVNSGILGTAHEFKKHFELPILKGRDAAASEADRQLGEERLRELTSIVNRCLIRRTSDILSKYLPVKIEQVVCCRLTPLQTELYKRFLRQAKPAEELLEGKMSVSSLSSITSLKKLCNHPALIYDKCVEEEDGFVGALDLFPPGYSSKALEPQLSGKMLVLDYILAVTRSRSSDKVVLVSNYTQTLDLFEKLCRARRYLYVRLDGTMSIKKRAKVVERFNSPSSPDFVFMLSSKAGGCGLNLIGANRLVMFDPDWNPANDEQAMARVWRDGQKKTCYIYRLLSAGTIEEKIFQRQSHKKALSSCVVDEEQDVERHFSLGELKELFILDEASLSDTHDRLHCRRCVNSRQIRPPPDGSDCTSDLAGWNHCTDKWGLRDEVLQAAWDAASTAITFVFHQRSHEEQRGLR
AF4-AF9 inh – inhibitors of human MLL-AF4/AF9 interaction; inhibition, % at 10 µM; 0.47% of 350,000 active; AlphaScreen, biotin-AF4 peptide binding to FLAG-AF9; AID 651704;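 active means every replicate reaching a set inhibition limit, whatever the replicate mean, cut at about 25% in these data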;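 further: 0% = plate neutral control median and 100% = total signal loss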
INS-1E GSIS act – GLuc luminescence reporter in INS-1E cells, primary screen for activators of glucose-dependent secretion of insulin; 0.61% of 370,000 active; INS-1E GLuc reporter insulin secretion, 2-3 h; activation, % at 16.6 µM;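 active means lowest replicate activation of at least 40%, so every replicate reaches that level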;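 further: 0% = median of neutral control wells and 100% = median of IBMX positive control wells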
rRNA inh HTS – inhibitors of bacterial rRNA selective over humanized ribosomes | AID 720706 | GFP signal change (wild-type ribosome), % (no concentration beside the values) | E. coli WT GFP vs humanized-ribosome RFP mutants, fluorescence, 24 h; hits give low values; DMSO median 0, no signal -100 | 1.6% of 350,000 active;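 active means significant combined selectivity score with lowered wild-type GFP, culture density cut under 30%, mutant RFP and density less affected; inactive means any of these conditions unmet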
* = called active by the depositor; x = not tested or not shown.

SMILES | E-sel inducer | RAD52 anneal inh | RAD54 inh | AF4-AF9 inh | INS-1E GSIS act | rRNA inh HTS
C/C=C/c1ccc([C@H]2[C@@H](CO)N(CC3CCOCC3)C23CN(S(=O)(=O)CC)C3)cc1 | 0 | -31 | x | 1 | -11 | -1
C[C@H]1CN([C@@H](C)CO)C(=O)c2cc(Br)cnc2O[C@@H]1CN(C)C(=O)C1CCCCC1 | 0 | 12 | 6 | 0 | 4 | -1
CNC[C@H]1Oc2ccc(NC(=O)Nc3cccc4ccccc34)cc2C(=O)N([C@@H](C)CO)C[C@H]1C | x | -2 | 9 | 1 | 2 | 2
COc1ccccc1-c1noc2ncnc(Nc3ccc4c(c3)OCO4)c12 | 0 | -7 | 5 | -5 | -4 | 7
C/C=C/c1ccc([C@H]2[C@@H](CO)N(C(C)=O)C23CN(C(=O)c2ccccc2)C3)cc1 | 0 | -26 | x | x | -11 | 0
CCCC(=O)Nc1ccc(Cl)c(NC(=S)NC(=O)c2ccco2)c1 | x | -21 | x | 3 | 4 | -16*
O=C(N/N=C/c1ccccc1C(F)(F)F)c1ccc(O)cc1 | x | 1 | x | 3 | x | -29*
Cc1cccc(-c2ccc(C3[C@H]4CNC[C@@H]3N4C(=O)Nc3ccc(F)cc3)cc2)c1 (some centres undefined) | 0 | -39 | x | 1 | 9 | 2
CCOC(=O)c1cnc2ccc(C(=O)OC)cc2c1Nc1ccc(C(=O)O)cc1 | x | -17 | x | 2 | 19 | 2
C[C@@]12CCC3[C@@](CCC4[C@@]3(C)CCC[C@@]4(C)C(=O)O)(CC1=O)C2 (some centres undefined) | 0 | -5 | -2 | -1 | x | -40
O=C(NC(=S)Nc1nc(-c2cccc([N+](=O)[O-])c2)cs1)c1ccccc1Cl | 0 | -20 | x | 1 | 11 | -19*
CC(C)(O)c1ccc2c(c1)CCC1C(C)(C(=O)O)CCCC21C (centres undefined) | x | -3 | -1 | -2 | -11 | 2
COc1ccc2c3c([nH]c2c1)[C@H](CO)N(C(=O)C1CCCC1)CC31CCN(S(C)(=O)=O)CC1 | 0 | -14 | x | 5 | -1 | -2
O=C(CN1CCOCC1)N[C@H]1CC[C@H](CCNC(=O)C2CCC2)O[C@H]1CO | 0 | 48 | -18 | 43* | 3 | 1
COc1ccc(N2CCN(CC(O)COC(c3ccc(F)cc3)c3ccc(F)cc3)CC2)cc1 (centres undefined) | 0 | -5 | 14 | 27* | -37 | -62
CN(CC(=O)Nc1ccc(Br)cc1)Cc1ccccc1 | 97* | 4 | -9 | -2 | x | -18
CCN(CC)c1ccc(S(=O)(=O)N2CCOCC2)cc1NC(=O)CN1C(=O)NC2(CCCC2)C1=O | 63* | -21 | -8 | -1 | -16 | 7
COCC#Cc1ccc2c(c1)O[C@H](CN(C)C(=O)C1CC1)[C@H](C)CN([C@@H](C)CO)S2(=O)=O | 0 | -10 | 7 | -3 | 9 | 1
CC(C)Sc1nc2c(cnn2-c2ccccc2)c(=O)[nH]1 | 0 | -9 | 0 | 36* | 9 | 8
COc1ccc(-c2nc(C#N)c(N3CCCCCC3)o2)cc1OC | x | 8 | x | 27* | -4 | -23*
COc1ccc2c3c([nH]c2c1)[C@@H](CO)N(C(=O)C1CCOCC1)CC31CN(Cc2cccc(F)c2)C1 | 0 | 4 | x | 15 | 12 | -3
Cc1ccc(NC(=S)N(C)N)cc1Cl | 0 | -4 | 4 | 1 | 0 | -25*
CC(C)CCNC(=O)[C@H](Cc1ccccc1)N1Cc2ccccc2C1=O | 76* | -2 | -7 | -1 | x | 2
CN(C)CC(=O)N1[C@@H]2c3ccc(-c4ccccc4)c(=O)n3C[C@H]1[C@H](CO)[C@H]2C(=O)N1CCOCC1 | 0 | 0 | -3 | -2 | 8 | 1
COc1ccc(C[C@@H]2CCn3cc(nn3)COC[C@H](CC(C)C)NC2=O)cc1 | 0 | 4 | x | -1 | 9 | 7
SMILES | E-sel inducer | RAD52 anneal inh | RAD54 inh | AF4-AF9 inh | INS-1E GSIS act | rRNA inh HTS
C[C@@H]1CN([C@@H](C)CO)C(=O)Cc2cc(NC(=O)Nc3ccc(F)cc3)ccc2O[C@@H]1CN(C)S(=O)(=O)c1cn(C)cn1 | 73* | x | x | x | 9 | 2
COc1ccc(CN(C)C[C@H]2OCCCC[C@@H](C)Oc3ccc(NC(=O)Nc4ccc(C(F)(F)F)cc4)cc3C(=O)N([C@@H](C)CO)C[C@@H]2C)cc1 | x | 50* | -12 | 15 | -9 | -14
O=C(NC(=S)NCC1CCCO1)c1ccc(Cl)cc1Cl (centres undefined) | x | x | x | x | 56* | x
O=C(CCCN1C(=O)c2cccc3cccc(c23)C1=O)NCc1ccco1 | x | -15 | x | -1 | -13 | 12
Cc1ccc(C(=O)OCC(=O)Nc2cccc(S(=O)(=O)NC3=NCCCCC3)c2)c(C)c1 | 0 | -5 | -2 | 0 | -12 | -22*
CNC[C@H]1Oc2c(NC(=O)Nc3cccc4ccccc34)cccc2C(=O)N([C@@H](C)CO)C[C@H]1C | 0 | 4 | x | x | -4 | -1
COc1ccc(/C=C2\SC(=O)N(CCC(=O)Nc3ccccc3)C2=O)cc1OC | x | x | x | x | 53* | x
C[C@H]1CN([C@@H](C)CO)C(=O)Cc2cc(N(C)C)ccc2O[C@@H]1CN(C)Cc1ccc2c(c1)OCO2 | 0 | 3 | -15 | -4 | 4 | 0
CCCC(=O)Nc1ccc2c(c1)OC[C@H](C)N(C(=O)c1ccccc1F)C[C@H](C)[C@@H](OC)CN(C)C2=O | 2 | 17 | x | -1 | 2 | 1
Cc1ccc(S(=O)(=O)N(Cc2ccccc2)C(C)C)cc1 | 0 | -16 | -10 | -3 | -6 | -24
O=C(O)c1cccc(N2C(=O)c3ccc(Oc4ccc(Cl)cc4)cc3C2=O)c1 | x | -89 | x | -4 | 12 | -36*
C/C(=N\NC(=O)c1cc(O)ccc1O)c1cccc(NC(=O)c2ccc(Cl)cc2)c1 | 0 | -6 | 3 | -2 | 3 | -26*
COc1ccc(/C=C/C(=O)NC(=S)Nc2ccccc2)cc1OC | 0 | -20 | 9 | -3 | 15 | 10
CC(=O)c1sc(N/N=C/c2cccc([N+](=O)[O-])c2)nc1C | 0 | -9 | -3 | -5 | -5 | 8
CCCn1c(C)nc2c(c1=O)c1nc3ccccc3nc1n2CCC1=CCCCC1 | x | x | 6 | x | 61* | x
N=C1/C(=C\c2coc3ccccc3c2=O)C(=O)N=C2SC(c3ccncc3)=NN12 | 1 | -239 | -58 | -4 | -40 | -15*
CSc1c(-c2ccccn2)c(N)nn1C(=O)C1CC1 | x | -5 | x | -3 | 6 | -24*
COc1ccc(N=Nc2cc(OC)c(N)cc2OC)cc1 | 0 | -8 | -2 | 32* | -6 | -10

Screening results: PubChem, Broad Institute
